The values below come from ChEMBL document CHEMBL5653608 (Br J Pharmacol, 2011).

The IC50 is the concentration at which inhibition is half-maximal. As a reminder, the EC50 is the concentration at which the effect is half-maximal.

Experiment [1] can be described thus: Inhibition of EFS-induced contraction of human myometrium incubated for 60 mins. The class given is functional, tissue-based. In short, it runs like this:
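Human myometrial strips (donors aged 24–76) in a 15 mL Krebs bath at 37°C, under EFS at 15 V, 1.5 ms pulses, 10 s every 100 s, at a submaximal 15 Hz. Antagonist (10 or 100 nM) or vehicle was equilibrated for 60 min. Cumulative butaprost (0.1 nM–10 µM) or PGE2 (0.1 nM–3 µM) was given for at least five EFS responses per concentration. pKB was calculated from same-donor concentration ratios.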

A short description of experiment [2]: Induction of relaxation in nifedipine-induced carbachol pre-contracted rings of Beagle dog bronchioles incubated for 1 hr relative to control. The class given is functional, Canis lupus familiaris, Bronchiole. The arrangement: scale not given: the % may be the effect or the level left. In short, it runs like this: (§1)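 Beagle bronchiole rings held at 1 g tension in Krebs at 37°C (with propranolol and phentolamine), primed with 80 mM KCl. Rings were precontracted with 1 µM carbachol, then antagonist (3–100 nM) or vehicle was equilibrated for 1 h. Cumulative PGE2 relaxation curves followed, with final 10 µM nifedipine defining maximal relaxation. KB by the Lew and Angus method.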

Experiment [3] is described as follows: Induction of relaxation in nifedipine-induced carbachol pre-contracted rings of Beagle dog bronchioles incubated for 1 hr. The class given is functional, tissue-based, Canis lupus familiaris, Bronchiole. Summed up:
as §1

Experiment [4] can be described thus: Induction of relaxation in forskolin-induced carbachol pre-contracted C57BL/6 mouse trachea incubated for 30 mins. The class given is functional, tissue-based. Summed up:
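Male C57BL/6 tracheal rings at 0.35 g tension in Krebs (95% O2/5% CO2, 37°C). Rings were precontracted with 10 µM carbachol before cumulative half-log PGE2 (0.1 nM–30 µM). Curves were repeated in the same ring after 30 min with 3 nM antagonist or DMSO, and 10 µM forskolin set maximal relaxation. pKB = log(CR−1) − log[B].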

A short description of experiment [5]: Induction of relaxation in […] C57BL/6 mouse trachea at 0.1 to 30 uM incubated for 30 mins relative to control (reference value: 21.6 +/- 8.8%). The class given is functional. The arrangement: scale not given: the % may be the effect or the level left. As to conditions: dose 0.1-30 µM, 0.5 h.

The compound `CCCCC[C@H](O)/C=C/[C@H]1[C@H](O)CC(=O)[C@@H]1C/C=C\CCCC(=O)O` [DINOPROSTONE] returned an IC50 in experiment [1] of 17.3 nM. Further, the Activity was determined as 82% in experiment [2] and 65.4% in experiment [5]. The 50% effective concentration (EC50) in experiment [3] turned out to be 90 nM; in experiment [4], 133 nM.
